Shown are actives, neighbours in structure and some others; about 1.2% of the full set was active somewhere.
procasp3 activ – activators of human procaspase-3 D3A mutant, primary screen, biochemical, absorbance, PC-3 D3A mutant, single concentration; recombinant procaspase-3 D3A, Ac-DEVD-pNA absorbance 405 nm; AID 463141, 2010; actives 0.11% (n = 330,000); activation, % at 8.5 µM;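 active = activation above the mean of all tested compounds plus 3 SD, cut at about 21% in these data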;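 also: 0% = DMSO alone and 100% = DMSO wells spiked with extra 5 µM PC-3 D3A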
Target sequence (P42574 whole entry D9A/D28A/D175A): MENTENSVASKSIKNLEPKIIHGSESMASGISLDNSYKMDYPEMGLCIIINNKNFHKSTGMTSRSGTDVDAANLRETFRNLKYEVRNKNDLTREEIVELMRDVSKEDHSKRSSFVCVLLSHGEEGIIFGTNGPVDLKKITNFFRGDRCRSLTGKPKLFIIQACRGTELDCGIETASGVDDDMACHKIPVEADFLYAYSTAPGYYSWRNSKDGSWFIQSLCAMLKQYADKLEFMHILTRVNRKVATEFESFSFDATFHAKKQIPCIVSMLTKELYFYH
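Compound: 8.5 µM single point, 0.8% DMSO / Material: Autoprocessing-dead procaspase-3 D3A mutant enzyme / Timing: 1 h preincubation plus 2 h reaction at 25 °C / Medium: Zinc-free HEPES/NaCl buffer with 0.01% Triton X-100 at pH 7.4 / Technique: 405 nm absorbance of p-nitroaniline, reads at 0 and 120 min / Repeats: one well per compound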
MsrA inhibitor – bovine MsrA enzyme inhibitors, primary screen, biochemical, absorbance, HTS. Methionine sulfoxide reductase A (Bos taurus). purified bovine MsrA, absorbance read-out. inhibition, % at 15.5 µM. actives 0.75% (n = 360,000). AID 651718, 2012; in the data active = inhibition above about 4.5%;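 also: 0% = vehicle wells with enzyme and 100% = reference inhibitor wells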
procasp7 counter – procaspase-7 activators, primary screen, counter-screen for procaspase-3 activator project, biochemical, absorbance, HTS, human | Caspase-7 (Homo sapiens), P55210 | recombinant procaspase-7, Ac-DEVD-pNA absorbance 405 nm; D23A/D198A/D206A triple mutant, cannot self-cleave; scale: DMSO 0, 5 µM enzyme 100 | activation, % at 8.5 µM | actives 0.093% (n = 330,000) | AID 463210, 2010;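 active = percent activation above the screen-wide mean plus 3 SD, cut at about 25% in these data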
Target sequence (P55210 whole entry D23A/D198A/D206A): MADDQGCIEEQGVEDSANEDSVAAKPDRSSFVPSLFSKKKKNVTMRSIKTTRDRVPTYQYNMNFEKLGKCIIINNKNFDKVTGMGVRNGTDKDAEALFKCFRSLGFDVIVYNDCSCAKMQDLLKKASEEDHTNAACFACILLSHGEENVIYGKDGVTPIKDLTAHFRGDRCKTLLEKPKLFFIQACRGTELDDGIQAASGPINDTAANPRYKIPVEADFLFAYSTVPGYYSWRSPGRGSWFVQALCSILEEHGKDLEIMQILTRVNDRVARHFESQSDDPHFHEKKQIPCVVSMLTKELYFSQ
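buffer or medium = Zinc-free HEPES/NaCl buffer, pH 7.4 | material = Procaspase-7 triple mutant (PC-7 D3A) | input = 2 µM procaspase-7 mutant as dispensed | signal = Epi-absorbance of released pNA at 405 nm, two timepoints | timing = 1 h preincubation, 2 h reaction | replicates = singlicate compound testing | evaluation = % activation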
Bfl-1 A1 inh – caspase 3/7 activation in MEF A1-2A-BIM cells, primary screen, A1 inhibitor project, cell-based, luminescence, HTS. Caspase-Glo 3/7 luminescence, 3 h; percent of clofoctol response, vehicle zero. actives 0.066% (n = 330,000). caspase activation, % (concentration not given with the values);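 active = over half of replicate activation scores above 10%, or exactly half above 10 with the replicate mean above 10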
MsrA act – bovine MsrA enzyme activators, primary screen, biochemical, absorbance, HTS; Methionine sulfoxide reductase A (Bos taurus); purified bovine MsrA, absorbance read-out; activation, % at 10.6 µM; actives 0.3% (n = 360,000); in the data active = activation above about 7.5%;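 also: 0% = vehicle and 100% = reference activator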
MsrA act confirm – bovine MsrA activators, retest, confirmation, biochemical, absorbance, HTS; actives 12% (n = 1,000); shares compounds with MsrA act; purified bovine MsrA, absorbance read-out; activation, % at 10.6 µM; in the data active = activation above about 4%;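 also: enzyme coupled to thioredoxin and thioredoxin reductase with NADPH; 0% = vehicle wells and 100% = reference activator wells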
* marks the source's active call; other numbers are inactive results; ? = inconclusive; . = no result given; ! = repeats disagree.

SMILES | procasp3 activ | MsrA inhibitor | procasp7 counter | Bfl-1 A1 inh | MsrA act | MsrA act confirm
COc1cccc(-c2nc(N3CCCC3)c3ccccc3n2)c1O | 4.5 | 1.1 | -1.0 | -0.5 | -7.0 | .
Cc1ccc(-c2c(C)cc3oc(=O)cc(-c4ccccc4)c3c2C)cc1 | -6.4 | 0.2 | -5.1 | . | -1.9 | .
Nc1cc(C2CCCC2)nn1-c1ccccc1 | -0.5 | -0.8 | 1.0 | -7.5 | 9.1* | -4.4
Cc1ccc(C(N)=O)cc1S(=O)(=O)Nc1cccc(C)c1C | 6.1 | -0.6 | 6.9 | 0.3 | 15.7* | -3.7
O=C(NCc1ccccc1Cl)[C@H]1CCCN1C(=O)[C@H]1CCCN1C(=O)c1cccs1 | . | -0.6 | . | . | 9.2* | -2.6
COc1ccc2oc(=O)c(C(=O)NCCc3ccc(OC)c(OC)c3)cc2c1 | -0.8 | -0.9 | -4.9 | 0.5 | 7.7* | 2.2
Cc1ccccc1CC1S/C(=N/N=C/c2ccco2)NC1=O (configuration not stated) | -2.6 | 2.9 | 0.8 | -0.1 | . | .
CC(C)(C)OC(=O)N1CCc2onc(-c3ccccc3F)c2C1=O | . | -0.8 | . | . | 0.1 | .
CSC1=NCCN1S(=O)(=O)c1ccc(NC(C)=O)cc1 | 5.8 | -0.1 | -6.3 | 0.8 | 21.3* | -2.6
O=C(NCc1ccccc1)Nc1cccn(Cc2ccccc2Cl)c1=O | -1.9 | 1.9 | 7.2 | -0.7 | 9.1* | -1.6
O=C(C(=O)N1CCN(c2ccccc2)CC1)c1ccncc1 | . | -0.9 | . | . | . | .
CC(C)(C)OC(=O)NCc1ccc(CNC(=O)c2[nH]cnc2C(=O)NC2CCN(C(=O)OC(C)(C)C)CC2)cc1 | 7.4 | . | -2.7 | -0.4 | 11.9* | 1.8
CC(C)NC(=O)OC[C@H]1O[C@H](C#Cc2ccc(C(C)(C)C)cc2)C=C[C@H]1O | . | 0.9 | . | . | . | .
CC(C)[C@H](NC(=O)C1CCCC1)C(=O)N1CCC[C@H]1C(=O)NCCc1ccccc1Cl | . | -0.6 | . | . | . | .
CN(C)C(=O)CCc1ccc2c3c([nH]c2c1)[C@]1(C)[C@@H](C(=O)N2CCOCC2)C[C@H](CC(=O)NCc2cccc(C(F)(F)F)c2)C(=O)N1CC3 | -1.6 | 0.9 | 2.7 | . | -1.0 | .
Cc1c(NC(=O)Cn2[nH]c(=O)c3ccccc3c2=O)c(=O)n(-c2ccccc2)n1C | -9.6 | 0.3 | -2.1 | 0.7 | 22.8* | -1.3
COc1cc(CCC(C)=O)ccc1OC(=O)c1c(-c2c(F)cccc2Cl)noc1C | . | 0.5 | . | . | . | .
CC1CCCC(NC(=O)Nc2cccs2)C1C (configuration not stated) | -5.1 | 0.8 | -5.7 | 0.2 | 8.9* | -2.6
Cc1cc(N2CCN(C(=O)OC(C)(C)C)C[C@H]2C)ccc1N1CC[C@@H](O)C1 | . | -0.2 | . | . | . | .
COc1cccc(C(=O)N[C@H](C(=O)N2CCC[C@H]2C(=O)NCCc2ccccc2Cl)c2ccccc2)c1 | . | -1.0 | . | . | . | .
CCc1cccc(CC)c1NC(=O)/C(C#N)=C/c1ccccc1C(F)(F)F | 0.2 | 0.1 | -1.8 | 2.9 | 11.1* | -0.7
COc1cccc(-c2nc(N3CCC(C)CC3)c3ccccc3n2)c1O | -0.3 | 2.5 | 8.1 | ? | 8.2* | -4.8
Nn1cnnc1N/N=C\c1ccc(-c2ccccc2[N+](=O)[O-])o1 | . | -0.2 | . | . | 19.8* | -1.4
O=C(C1=C(O)C(=O)N(CCN2CCOCC2)C1c1cccc([N+](=O)[O-])c1)c1cccs1 (configuration not stated) | -5.0 | 3.8 | 0.6 | -0.6 | -5.6 | .
Cc1ccc2nc(-c3ccc(NS(=O)(=O)c4c(C)n(C)c(=O)n(C)c4=O)cc3)sc2c1 | -11.0 | 2.8 | -19.9 | 0.8 | -2.0 | .
SMILES | procasp3 activ | MsrA inhibitor | procasp7 counter | Bfl-1 A1 inh | MsrA act | MsrA act confirm
CCN(CC)CCNC(=O)c1ccc2c(c1NCCO)C(=O)c1ccccc1C2=O | 3.6 | 13.9* | 4.2 | -0.7 | 23.7* | 8.7*
CC1(C)Cc2c(sc(NC(=O)COc3ccc(Cl)cc3)c2C(N)=O)C(C)(C)N1 | -2.2 | -0.6 | -6.5 | -0.1 | 12.2* | -1.2
CC(=O)c1nccs1 | 7.3 | . | -1.8 | 1.1 | 15.6* | -2.4
Cc1ccc(C2/C(=C(\O)c3c(C)nc4c(C)cccn34)C(=O)C(=O)N2CCN(C)C)o1 (configuration not stated) | . | 0.5 | . | . | -1.3 | .
C[C@@H]1Cn2cnc(C(=O)N(C)Cc3ccccc3)c2C(=O)N1 | . | 0.3 | . | . | . | .
COc1ccc(C=C2C(=O)OC(C)(C)OC2=O)cc1OC | 2.6 | 1.8 | 4.5 | 0.1 | -10.1 | .
CC(=O)N1c2ccccc2Sc2ccc3ccccc3c21 | . | 0.5 | . | . | 9.2* | -2.7
COC(=O)c1cc2c(c3c4cc(C)ccc4n(S(=O)(=O)c4ccc(OC)cc4)c13)C(=O)N(C)C2 | . | 1.3 | . | . | . | .
Cc1oc2c(c1C(=O)O)C(=O)c1ccccc1C2=O | 0.8 | -0.5 | 8.0 | -4.6 | 8.4* | 0.3
COc1ccc(-c2cc3nc(-c4ccccc4)cc(N4CCN(C(C)=O)CC4)n3n2)cc1 | . | 0.7 | . | . | -4.6 | .
Cc1oc2c(c1C(=O)c1ccccc1)C(=O)C(=O)c1ccccc1-2 | -3.5 | 1.1 | -1.8 | -0.4 | 9.3* | 13.0*
CC1CCN(S(=O)(=O)c2ccc3c(c2)N(CC(=O)NCCCN2C(C)CCCC2C)C(=O)CO3)CC1 (configuration not stated) | 8.2 | 1.3 | 7.2 | -1.0 | -4.1 | .
O=C(NCc1cccc(OC(F)(F)F)c1)c1cccc2c1C(=O)c1ccc(-c3ccc(F)cc3OCc3ccccc3)cc1S2(=O)=O | 8.0 | 1.0 | 8.8 | 1.1 | -0.1 | .
COc1ccccc1C=C1CCc2ccccc2C1=O | . | -0.3 | . | . | -3.5 | .
Cc1cc(NC(=O)C(C)C)ncc1NC(=O)Cc1ccccc1 | -0.3 | -0.2 | 4.4 | 0.0 | 9.6* | -3.0
O=C(N/N=C/c1ccc(N2CCOCC2)cc1)C1COc2ccccc2O1 (configuration not stated) | 5.4 | 2.8 | 6.9 | 0.0 | -5.2 | .
O=C(NCc1ccc(F)cc1)c1cc2ccccc2o1 | -7.0 | -1.3 | -6.3 | -1.2 | 9.6* | -0.2
CCc1nn(C(C)C(=O)Nc2cccc(C)c2C)c(=O)c2cc3occc3n12 (configuration not stated) | -3.2 | 0.0 | 7.7 | 0.2 | 8.4* | -1.9
COc1ccc(C(=O)N2CC(c3ccc(Cl)cc3)CC2=O)cc1 (configuration not stated) | -2.0 | -0.5 | 4.4 | 0.1 | -1.5 | .
FC(F)c1nc2ccccc2[nH]1 | 5.3 | -0.9 | -6.4 | 1.8 | -7.0 | .
COc1ccc(C(=O)NC(=S)Nc2ccc(S(=O)(=O)Nc3cc(C)on3)cc2)cc1OC | -11.0 | -0.7 | -5.3 | 0.3 | 8.2* | -1.2
COc1ccc(C(C)=NOC(=O)c2c(-c3ccccc3Cl)noc2C)cc1CN1CCOCC1 | . | -0.9 | . | . | 4.2 | .
CCCCS(=O)(=O)N1C2=NC(C(=O)OCC)=C(C(=O)OCC)C3N(Cc4ccc(Br)cc4)c4ccccc4[C@]23C[C@H]1C(=O)OC (some centres not stated) | . | 2.0 | . | . | . | .
